# Screens: PubChem BioAssay, Broad Institute
# MLL AF4-AF9 inh = inhibitors of human MLL-AF4/AF9 interaction | P42568 | AlphaScreen, biotin-AF4 peptide binding to FLAG-AF9 | inhibition, % at 10 µM | 350,000 tested, 0.47% active;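 active means every replicate reaching a set inhibition limit, whatever the replicate mean, cut at about 25% in these data; inconclusive means mean inhibition reaches that limit but some replicates miss it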
# Target sequence (P42568 whole entry, looked up): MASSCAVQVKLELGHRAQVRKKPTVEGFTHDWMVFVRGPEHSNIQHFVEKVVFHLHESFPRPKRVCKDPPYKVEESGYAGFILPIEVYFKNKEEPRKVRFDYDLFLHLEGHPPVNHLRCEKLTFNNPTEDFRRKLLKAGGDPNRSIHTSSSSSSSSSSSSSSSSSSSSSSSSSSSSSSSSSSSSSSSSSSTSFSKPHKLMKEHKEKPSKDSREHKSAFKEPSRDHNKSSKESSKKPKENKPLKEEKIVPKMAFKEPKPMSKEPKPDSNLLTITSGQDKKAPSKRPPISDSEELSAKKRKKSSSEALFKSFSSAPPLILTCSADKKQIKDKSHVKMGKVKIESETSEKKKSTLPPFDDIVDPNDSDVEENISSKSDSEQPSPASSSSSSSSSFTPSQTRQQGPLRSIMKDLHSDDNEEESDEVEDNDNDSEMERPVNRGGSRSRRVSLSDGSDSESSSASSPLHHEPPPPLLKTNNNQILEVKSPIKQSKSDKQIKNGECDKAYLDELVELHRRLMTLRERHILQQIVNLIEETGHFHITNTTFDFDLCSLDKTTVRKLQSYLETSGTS
# Cneo AK release = causes C. neoformans cell lysis; adenylate kinase release luminescence, 4 h; normalised: neutral wells 0, clomiphene wells 100; AID 651654; lysis activity, % at 15 µM; 360,000 tested, 0.2% active;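 active means mean lysis activity across replicates of at least 80%, whatever share of replicates individually reach that level; inactive means mean lysis activity below 80%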
#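 Test system: log-phase Cryptococcus neoformans yeast cells; Quantity: yeast cell density of 5 × 10^6 cells/mL; Buffer or medium: YPD; Doses: single compound concentration per well; Timing: 4 h at 37 °C static, read 1 h later; Measured by: AK luminescence; Read-out basis: lysis from increased AK signal; Control set: Clomiphene as positive control.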
# DENV2 CPE = protects cells from dengue virus 2 cytopathic effect | DENV2-infected cells, cytopathic effect rescue, plate reader | 350,000 tested, 1.7% active | CPE inhibition, % at 9.99 µM | AID 651640; in the data active means CPE inhibition above about 20%, passing the limit was not always enough; inconclusive means no clear call, values can overlap the other calls; tested in BHK-21 cells
# S100A4 MyoIIA = blocks human S100A4 binding to myosin IIA peptide. S100A4/TAMRA-MyoIIA peptide fluorescence polarization. 360,000 tested, 0.14% active. P26447. inhibition, % at 10.7 µM;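 active means mean inhibition of at least 70% across replicates, with every replicate also reaching that level; inconclusive means mean inhibition reaches 70% but some replicates fall short; inactive means mean inhibition below 70%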
# Target sequence (P26447 whole entry, looked up): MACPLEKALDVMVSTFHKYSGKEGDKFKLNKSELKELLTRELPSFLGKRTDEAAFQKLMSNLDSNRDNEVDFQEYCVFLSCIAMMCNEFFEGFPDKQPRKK
#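 Test system – S100A4 monomer (human) · Compound – single-point compound testing · Schedule – 5 min incubation before reading · Probe or stimulus – TAMRA-labelled myosin IIA heavy-chain peptide probe, 5 nM · Benchmarks – neutral control DMSO, positive control TFP · Medium – Calcium-containing HEPES buffer, pH 7.2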
# Ecoli rRNA inh = inhibits bacterial ribosomal RNA function over humanized ribosomes | E. coli WT GFP vs humanized-ribosome RFP mutants, fluorescence, 24 h; hits give low values; DMSO median 0, no signal -100 | GFP signal change (wild-type ribosome), % (no concentration beside the values) | 350,000 tested, 1.6% active;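 active means significant combined selectivity score with lowered wild-type GFP, culture density cut under 30%, mutant RFP and density less affected; inactive means any of these conditions unmet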
# PfHsp90 yeast 2 = reduces growth (ATP signal) of yeast expressing P. falciparum Hsp90; S. cerevisiae expressing PfHsp90, BacTiter-Glo ATP, 48 h; yeast lacking PDR1 and PDR3 efflux regulators; inhibition, % at 9.4 µM; 310,000 tested, 0.32% active;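 active means every replicate shows inhibition above about 80%, whatever the replicate mean, limit read from the data; inconclusive means mean inhibition reaches the set limit but some replicate falls short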
# Hits are given with their value; i = inactive; ? = inconclusive; nt = not tested or not shown; ! = not active in a repeat. A selection: hits, their analogues and other compounds. The true share with any hit is near 3.2%.
SMILES,MLL AF4-AF9 inh,Cneo AK release,DENV2 CPE,S100A4 MyoIIA,Ecoli rRNA inh,PfHsp90 yeast 2
Cn1nc(C(C)(C)C)c([N+](=O)[O-])c1C(=O)Nc1ccc(Br)cc1,i,nt,i,i,-26.0,i
COc1ccccc1CN1CCNC(=O)C1CC(=O)NCC1CCOCC1 (configuration not stated),i,i,i,i,i,i
C[C@@H]1CCCCO[C@H](CN(C)C)[C@H](C)CN([C@@H](C)CO)C(=O)c2cc(NC(=O)CCC(F)(F)F)ccc2O1,i,i,i,i,i,nt
N#C[C@@H]1[C@H](c2ccc(C3=CCCCC3)cc2)[C@H](CO)N1C(=O)NC1CCCC1,i,nt,27,nt,i,nt
CCCC#Cc1ccc2c(c1)[C@H]1[C@H](CCN1S(=O)(=O)c1cn(C)cn1)[C@H](CO)N2,i,nt,65,i,i,nt
CCC(CO)Oc1cc(NCc2cccc(F)c2)c2ncn(C(C)C)c2c1 (configuration not stated),i,i,118,i,i,i
CCN(CC)C(=O)CSc1nc2c(sc(=S)n2-c2ccc(C)cc2C)c(=O)[nH]1,i,i,i,i,-27,i
CCCNC(=O)C[C@@H]1CC[C@@H]2[C@H](COC[C@@H](O)CN2C(=O)c2ccccn2)O1,i,i,i,i,i,nt
Cc1ccc2ccccc2c1COC(=O)c1nonc1N,i,i,nt,i,-23.0,i
CC(=O)NC(c1cc(Cl)c2cccnc2c1O)C1CC1 (configuration not stated),i,i,nt,i,i,i
OC(Cc1cccnc1)(c1ccccc1)c1ccccc1,i,nt,?,i,i,i
O=C(Nc1ccccc1N1CCOCC1)c1ccc([N+](=O)[O-])s1,i,i,i,i,i,103.4
CO[C@@H]1CN(C)C(=O)c2cc(NC(=O)c3cnccn3)ccc2OC[C@H](C)N(CC2CC2)C[C@@H]1C,i,nt,i,i,i,nt
C[C@@H]1CCCCO[C@@H](CN(C)Cc2ccc(Cl)c(Cl)c2)[C@H](C)CN([C@@H](C)CO)C(=O)c2cc(NS(=O)(=O)c3cn(C)cn3)ccc2O1,i,i,i,i,i,nt
Cc1noc(C)c1NC(=O)Nc1ccc2c(c1)C(=O)N([C@H](C)CO)C[C@H](C)[C@H](CN(C)S(C)(=O)=O)OCCCC[C@H](C)O2,i,i,i,i,i,nt
CO[C@H]1CN(C)C(=O)c2cc(NC(C)=O)ccc2OC[C@H](C)N(C(=O)CN(C)C)C[C@H]1C,i,nt,44.1,i,i,nt
C[C@H]1CN([C@@H](C)CO)C(=O)c2cccc(NS(=O)(=O)c3ccc(F)cc3)c2O[C@@H]1CN(C)S(=O)(=O)c1cccs1,i,i,i,i,i,nt
COc1cccc(NC(=O)CCN2C(=O)C3CC=CCC3C2=O)c1 (configuration not stated),i,i,28.7,i,i,i
O=C(C[C@H]1C=C[C@H](NC(=O)c2ccccc2)[C@H](CO)O1)NCc1ccc(Oc2ccccc2)cc1,i,nt,31.0,i,i,nt
CCOC(=O)/C(=N\Nc1ccc(C(C)=O)cc1)c1csc(Nc2ccccc2)n1,nt,nt,nt,nt,nt,i
O=C(C[C@@H]1C[C@H]2c3cc(NC(=O)Cc4ccncc4)ccc3O[C@H]2[C@@H](CO)O1)NCc1ccccn1,i,i,i,i,i,nt
COCCNC(=O)C[C@H]1C[C@@H]2c3cc(NC(=O)C4CCC4)ccc3O[C@@H]2[C@H](CO)O1,i,103,nt,i,i,nt
CCOC(=O)/C(=C/c1ccc(OC(=O)c2ccccc2)cc1)C(C)=O,nt,i,nt,nt,nt,106.1
C=CC[C@@H](CC(=O)N[C@H](CO)Cc1ccccc1)C(=O)N[C@@H](C)COC(=O)[C@@H](CC=C)Cc1ccc(F)cc1,i,i,40.6,i,i,i
Cc1cccnc1,nt,i,21.5,i,i,i
SMILES,MLL AF4-AF9 inh,Cneo AK release,DENV2 CPE,S100A4 MyoIIA,Ecoli rRNA inh,PfHsp90 yeast 2
O=C(Nc1ccc(Nc2ccccc2)cc1)C(Cl)Cl,nt,nt,nt,nt,nt,i
C[C@@H]1CN([C@H](C)CO)C(=O)c2cccc(NC(=O)Nc3ccc4c(c3)OCO4)c2O[C@@H]1CN(C)Cc1ccc(C(F)(F)F)cc1,i,i,36.4,i,i,nt
CN(C)CCCn1c(=O)n(CCc2ccccc2)c(=O)c2c3c(sc21)CCCCC3,i,i,i,i,i,i
C[C@@H]1CN([C@@H](C)CO)C(=O)c2cc(NC(=O)Nc3ccc(C(F)(F)F)cc3)ccc2O[C@@H](C)CCCCO[C@@H]1CN(C)C(=O)NC1CCCCC1,i,i,60,i,i,nt
O=C(C[C@@H]1C=C[C@H](NC(=O)c2ccc(F)cc2)[C@@H](CO)O1)NCCc1ccncc1,i,i,i,i,i,nt
Cc1ccc(NC(=O)c2cc(N3C(=O)C=CC3=O)ccc2N2CCOCC2)cc1Cl,i,nt,i,i,i,104.6
O=C(C[C@@H]1CC[C@@H](NC(=O)C2CCOCC2)[C@@H](CO)O1)NCc1ccccc1Cl,i,i,i,i,i,nt
COc1ccc(NC(=O)N[C@@H]2CC[C@H](CC(=O)NC3CCC3)O[C@@H]2CO)cc1,i,i,i,?,i,nt
COc1ccc(C(=O)NNC(=O)c2ccc3ccccc3c2O)cc1,i,i,i,i,-24,i
CCOC(=O)N(C)[C@H]1C[C@H]2c3[nH]c4ccccc4c3CCN2C(=O)[C@H]1[C@H](C)O,nt,nt,i,i,i,nt
Cc1ccc(C(=O)NNC(=O)c2ccc3ccccc3c2O)cc1,i,i,i,i,-27,i
CCC(=O)Nc1ccc2c(c1)OC[C@H](C)N(CCC(F)(F)F)C[C@@H](C)[C@H](OC)CN(C)C2=O,i,i,24.1,i,i,nt
CCn1c(NN)nc2sc3c(c2c1=O)CCC3,nt,i,nt,nt,nt,i
CCS(=O)(=O)N1CCC2(CC1)OCCN2S(=O)(=O)c1ccccc1,i,i,39.2,i,i,nt
COc1ccc(S(=O)(=O)Nc2ccc3c(c2)C(=O)N([C@H](C)CO)C[C@H](C)[C@@H](CN(C)C)OCCCC[C@@H](C)O3)cc1,i,i,i,i,i,nt
O=C(Nc1ccccc1F)N1CCCCN2[C@H](CO)[C@@H](c3ccc(-c4cccnc4)cc3)[C@@H]2C1,i,i,i,i,i,nt
CC=Cc1ccc2n(c1=O)C[C@@H]1[C@@H](CO)[C@H](C(=O)NCc3ccc4c(c3)OCO4)[C@H]2N1C(=O)C1CC1 (mixture of isomers),i,101,i,i,i,nt
